The source made the active and inactive calls. The rule behind the calls is not given here. Where a SMILES comes first, the peptide text is derived from it. [ ]: non-standard residue; d: D form. The star is where a group is joined. Bn = c1ccc(C*)cc1; Acm = CC(=O)NC*; tBu = CC(C)(C)*

Assay [1] has as its target T1, Neuropeptide S receptor (Mus musculus) (UniProt Q8BZP8).
T1 sequence (whole entry): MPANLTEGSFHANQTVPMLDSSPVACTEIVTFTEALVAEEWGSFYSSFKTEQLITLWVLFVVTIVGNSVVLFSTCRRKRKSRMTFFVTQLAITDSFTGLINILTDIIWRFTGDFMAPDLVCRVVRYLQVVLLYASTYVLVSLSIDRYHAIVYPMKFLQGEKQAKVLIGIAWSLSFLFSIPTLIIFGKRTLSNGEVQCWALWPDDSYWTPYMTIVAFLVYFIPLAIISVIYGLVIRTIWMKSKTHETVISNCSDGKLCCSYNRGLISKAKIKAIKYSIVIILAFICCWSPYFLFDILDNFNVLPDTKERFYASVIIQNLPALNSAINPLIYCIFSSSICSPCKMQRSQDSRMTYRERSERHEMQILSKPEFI
The experiment in a line: Agonist activity at mouse NPSR expressed in HEK293 cells upto 10 uM by calcium mobilization assay. It counts as functional, cell-based. In a few lines:
(§1)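 HEK293 cells stably expressing mouse NPSR were grown in DMEM with 10% FBS, 2 mM glutamine and hygromycin. They were plated on poly-D-lysine wells and, the next day, loaded for 30 min at 37 °C with 3 μM Fluo-4 AM, 2.5 mM probenecid and 0.01% pluronic acid. Fluorescence was read at about 22 °C in HBSS with 20 mM HEPES, probenecid and 500 μM Brilliant Black. The response was the peak fluorescence change as % of baseline, from at least 4 experiments run in duplicate.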
A general note: Calcium assays in cells follow changes in intracellular calcium, usually with a dye or a luminescent sensor.

For another assay, the target named is T2, Neuropeptide S receptor (Mus musculus, UniProt Q8BZP8).
T2 sequence (Q8BZP8 whole entry): T1 sequence (whole entry)
As to the kind of experiment: Agonist activity at mouse NPSR expressed in HEK293 cells by calcium mobilization assay. In kind it is functional, cell-based. In a few lines: as §1

The test system of assay [2] is Mus musculus. The experiment in a line: Effect on locomotor activity in […] Swiss mouse assessed as increase in cumulative distance traveled dosed at 1 nmol, icv before 5 mins observed for 60 mins. It counts as functional, organism-based. In a few lines:
(§2)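 Male Swiss mice (2 months, 25–30 g) received peptide i.c.v. at 0.01–1 nmole in 2 μl into the left ventricle under light ether anaesthesia, 5 min before testing. Each mouse was used once, in the light phase, with no food during testing. Activity was tracked for 60 min in 40 × 40 cm cages. Video recorded distance and immobility time, and an infrared beam array counted rearings. There were 4 experiments with 4 mice/group.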

Assay [3] concerns Mus musculus. The experiment in a line: Effect on locomotor activity in […] Swiss mouse assessed as number of rearings dosed at 1 nmol, icv befor 5 mins observed for 60 mins. In kind it is functional, organism-based. The method in brief: as §2
In assay [4] the test system is Mus musculus. The experiment in a line: Effect on locomotor activity in […] Swiss mouse assessed as immobility time at 1 nmol, icv befor 5 mins observed for 60 mins. In kind it is functional, organism-based. In a few lines:
as §2

In assay [5] the test system is Mus musculus. As to the kind of experiment: Effect on locomotor activity in […] Swiss mouse assessed as increase in cumulative distance traveled dosed at 0.1 nmol, icv before 5 mins observed for 60 mins. It counts as functional, organism-based. In a few lines:
as §2

Assay [6] relates to Mus musculus. The experiment in a line: Effect on locomotor activity in […] Swiss mouse assessed as increase in number of rearings dosed at 0.1 nmol, icv before 5 mins observed for 60 mins. In kind it is functional, organism-based. The method in brief: as §2
Assay [7] relates to Mus musculus. The experiment in a line: Effect on locomotor activity in […] Swiss mouse assessed as decrease in immobility time at 0.1 nmol, icv before 5 mins observed for 60 mins.
The target of assay [8] is T1, Neuropeptide S receptor (Mus musculus). As to the kind of experiment: Agonist activity at mouse NPSR expressed in HEK293 cells by calcium mobilization assay relative to basal level. It counts as functional, cell-based. The method in brief: as §1

With `CSCC[C@H](NC(=O)CNC(=O)[C@@H](NC(=O)CNC(=O)[C@@H](NC(=O)[C@@H](CSCNC(C)=O)NC(=O)[C@H](CC(N)=O)NC(=O)[C@H](CCCNC(=N)N)NC(=O)[C@H](Cc1ccccc1)NC(=O)[C@@H](N)CO)C(C)C)[C@@H](C)O)C(=O)N[C@@H](CCCCN)C(=O)N[C@@H](CCCCN)C(=O)N[C@H](C(=O)N[C@@H](CO)C(=O)N[C@@H](Cc1ccccc1)C(=O)N[C@@H](CCC(N)=O)C(=O)N[C@@H](CCCNC(=N)N)C(=O)N[C@@H](C)C(=O)N[C@@H](CCCCN)C(=O)N[C@@H](CO)C(=O)O)[C@@H](C)O` (H-SFRN[dC](Acm)VGTGMKKTSFQRAKS-OH), in assay [1], the result was inactive.
With `CSCC[C@H](NC(=O)CNC(=O)[C@@H](NC(=O)CNC(=O)[C@@H](NC(=O)[C@@H](CSCc1ccccc1)NC(=O)[C@H](CC(N)=O)NC(=O)[C@H](CCCNC(=N)N)NC(=O)[C@H](Cc1ccccc1)NC(=O)[C@@H](N)CO)C(C)C)[C@@H](C)O)C(=O)N[C@@H](CCCCN)C(=O)N[C@@H](CCCCN)C(=O)N[C@H](C(=O)N[C@@H](CO)C(=O)N[C@@H](Cc1ccccc1)C(=O)N[C@@H](CCC(N)=O)C(=O)N[C@@H](CCCNC(=N)N)C(=O)N[C@@H](C)C(=O)N[C@@H](CCCCN)C(=O)N[C@@H](CO)C(=O)O)[C@@H](C)O` (H-SFRN[dC](Bn)VGTGMKKTSFQRAKS-OH), the outcome in assay [1] was inactive.
Same read-out and setting: to `CSCC[C@H](NC(=O)CNC(=O)[C@@H](NC(=O)CNC(=O)[C@@H](NC(=O)[C@@H](CSC(C)(C)C)NC(=O)[C@H](CC(N)=O)NC(=O)[C@H](CCCNC(=N)N)NC(=O)[C@H](Cc1ccccc1)NC(=O)[C@@H](N)CO)C(C)C)[C@@H](C)O)C(=O)N[C@@H](CCCCN)C(=O)N[C@@H](CCCCN)C(=O)N[C@H](C(=O)N[C@@H](CO)C(=O)N[C@@H](Cc1ccccc1)C(=O)N[C@@H](CCC(N)=O)C(=O)N[C@@H](CCCNC(=N)N)C(=O)N[C@@H](C)C(=O)N[C@@H](CCCCN)C(=O)N[C@@H](CO)C(=O)O)[C@@H](C)O` (H-SFRN[dC](tBu)VGTGMKKTSFQRAKS-OH) belongs “inactive”; to `CSCC[C@H](NC(=O)CNC(=O)[C@@H](NC(=O)CNC(=O)[C@@H](NC(=O)[C@@H](Cc1ccccc1)NC(=O)[C@H](CC(N)=O)NC(=O)[C@H](CCCNC(=N)N)NC(=O)[C@H](Cc1ccccc1)NC(=O)[C@@H](N)CO)C(C)C)[C@@H](C)O)C(=O)N[C@@H](CCCCN)C(=O)N[C@@H](CCCCN)C(=O)N[C@H](C(=O)N[C@@H](CO)C(=O)N[C@@H](Cc1ccccc1)C(=O)N[C@@H](CCC(N)=O)C(=O)N[C@@H](CCCNC(=N)N)C(=O)N[C@@H](C)C(=O)N[C@@H](CCCCN)C(=O)N[C@@H](CO)C(=O)O)[C@@H](C)O` (H-SFRN[dF]VGTGMKKTSFQRAKS-OH), “inactive”.
With `CSCC[C@H](NC(=O)CNC(=O)[C@@H](NC(=O)CNC(=O)[C@@H](NC(=O)[C@@H](CC(C)C)NC(=O)[C@H](CC(N)=O)NC(=O)[C@H](CCCNC(=N)N)NC(=O)[C@H](Cc1ccccc1)NC(=O)[C@@H](N)CO)C(C)C)[C@@H](C)O)C(=O)N[C@@H](CCCCN)C(=O)N[C@@H](CCCCN)C(=O)N[C@H](C(=O)N[C@@H](CO)C(=O)N[C@@H](Cc1ccccc1)C(=O)N[C@@H](CCC(N)=O)C(=O)N[C@@H](CCCNC(=N)N)C(=O)N[C@@H](C)C(=O)N[C@@H](CCCCN)C(=O)N[C@@H](CO)C(=O)O)[C@@H](C)O` (H-SFRN[dL]VGTGMKKTSFQRAKS-OH), the EC50 at Neuropeptide S receptor is 89.1 nM.
Regarding `CSCC[C@H](NC(=O)CNC(=O)[C@@H](NC(=O)CNC(=O)[C@@H](NC(=O)[C@@H](CCSC)NC(=O)[C@H](CC(N)=O)NC(=O)[C@H](CCCNC(=N)N)NC(=O)[C@H](Cc1ccccc1)NC(=O)[C@@H](N)CO)C(C)C)[C@@H](C)O)C(=O)N[C@@H](CCCCN)C(=O)N[C@@H](CCCCN)C(=O)N[C@H](C(=O)N[C@@H](CO)C(=O)N[C@@H](Cc1ccccc1)C(=O)N[C@@H](CCC(N)=O)C(=O)N[C@@H](CCCNC(=N)N)C(=O)N[C@@H](C)C(=O)N[C@@H](CCCCN)C(=O)N[C@@H](CO)C(=O)O)[C@@H](C)O` (H-SFRN[dM]VGTGMKKTSFQRAKS-OH), the result in assay [1] was inactive.
In the case of `CSCC[C@H](NC(=O)CNC(=O)[C@@H](NC(=O)CNC(=O)[C@@H](NC(=O)[C@H](NC(=O)[C@H](CC(N)=O)NC(=O)[C@H](CCCNC(=N)N)NC(=O)[C@H](Cc1ccccc1)NC(=O)[C@@H](N)CO)C(C)C)C(C)C)[C@@H](C)O)C(=O)N[C@@H](CCCCN)C(=O)N[C@@H](CCCCN)C(=O)N[C@H](C(=O)N[C@@H](CO)C(=O)N[C@@H](Cc1ccccc1)C(=O)N[C@@H](CCC(N)=O)C(=O)N[C@@H](CCCNC(=N)N)C(=O)N[C@@H](C)C(=O)N[C@@H](CCCCN)C(=O)N[C@@H](CO)C(=O)O)[C@@H](C)O` (H-SFRN[dV]VGTGMKKTSFQRAKS-OH), the outcome in assay [1] was inactive. Also, the result in the assay with Mus musculus [2], with Mus musculus [3] and in the assay with Mus musculus [4] was Active.
As to `CSCC[C@H](NC(=O)CNC(=O)[C@@H](NC(=O)CNC(=O)[C@@H](NC(=O)[C@@H](Cc1c[nH]c2ccccc12)NC(=O)[C@H](CC(N)=O)NC(=O)[C@H](CCCNC(=N)N)NC(=O)[C@H](Cc1ccccc1)NC(=O)[C@@H](N)CO)C(C)C)[C@@H](C)O)C(=O)N[C@@H](CCCCN)C(=O)N[C@@H](CCCCN)C(=O)N[C@H](C(=O)N[C@@H](CO)C(=O)N[C@@H](Cc1ccccc1)C(=O)N[C@@H](CCC(N)=O)C(=O)N[C@@H](CCCNC(=N)N)C(=O)N[C@@H](C)C(=O)N[C@@H](CCCCN)C(=O)N[C@@H](CO)C(=O)O)[C@@H](C)O` (H-SFRN[dW]VGTGMKKTSFQRAKS-OH), the result in [1] was inactive.
For “H-SFRNGVGTGMKKTSFQRAKS-OH [NEUROPEPTIDE S]”, the result in the assay on Mus musculus [5], in the assay on Mus musculus [6] and in the assay on Mus musculus [7] was Active. Besides, the EC50 at Neuropeptide S receptor is 2.24 nM.
For H-SFRNWVGTGMKKTSFQRAKS-OH, the Emax in assay [8] stood at 30%.

Broadly, the EC50 is the concentration that produces a half-maximal response. By Emax is commonly meant the greatest response seen or fitted, relative to the assay's reference.

Values taken from ChEMBL document CHEMBL1139376, “Synthesis and biological activity of human neuropeptide S analogues modified in position 5: identification of potent and pure neuropeptide S receptor antagonists” (J Med Chem, 2009).
